Experimental data: ChEMBL document CHEMBL4011617, “Ugi Reaction-Derived α-Acyl Aminocarboxamides Bind to Phosphatidylinositol 3-Kinase-Related Kinases, Inhibit HSF1-Dependent Heat Shock Response, and Induce Apoptosis in Multiple Myeloma Cells” (J Med Chem, 2017)
The source made the active and inactive calls.

Assays:
INA-6 [1] = experiment: Inhibition of heat shock response in human INA-6 cells assessed as reduction in HSF-1 mediated upregulation of the HSP72 protein expression at 10 uM preincubated for 4 hrs followed by HSP90 inhibitor and HSR inducer NVP-AUY922 addition measured after 4 hrs by Western blot method; format: functional, cell-based
Method in brief: (§1)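 INA-6 cells given the dual DNA-PK/mTOR inhibitor NU7441 for 4 h, then co-treated with 10 nM NVP-AUY922 for 4 h more. Protein lysates analysed by Western blot for HSF1, phospho-HSF1, HSP72 and HSP27, with α-tubulin as loading control.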

INA-6 [2] = experiment: Inhibition of heat shock response in human INA-6 cells assessed as reduction in HSF-1 mediated upregulation of the HSP72 mRNA expression at 10 uM preincubated for 4 hrs followed by HSP90 inhibitor and HSR inducer NVP-AUY922 addition measured after 4 hrs by RT-PCR method; format: functional, cell-based
Method in brief: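 Cells pretreated 4 h with NU7441, then 10 nM NVP-AUY922 added for 4 h. Total mRNA isolated; HSF1 and HSP72 levels determined by RT-PCR and normalized to α-tubulin.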

INA-6 [3] = experiment: Downregulation of NVP-AUY922-induced HSF-1 protein expression in human INA-6 cells at 10 uM preincubated for 4 hrs followed by NVP-AUY922 addition measured after 4 hrs by Western blot method; format: functional, cell-based
Method in brief: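 INA-6 cells received the dual DNA-PK/mTOR inhibitor for 4 h, then 10 nM NVP-AUY922 was added for another 4 h. Protein lysates were Western blotted for HSF1, phospho-HSF1, HSP72 and HSP27, with α-tubulin as the loading control.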

INA-6 [4] = experiment: Downregulation of NVP-AUY922-induced HSF-1 mRNA expression in human INA-6 cells at 10 uM preincubated for 4 hrs followed by NVP-AUY922 addition measured after 4 hrs by RT-PCR method; format: functional, cell-based
Method in brief: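 INA-6 myeloma cells were treated with the dual DNA-PK/mTOR inhibitor for 4 h, then co-treated with 10 nM NVP-AUY922 for a further 4 h. Total RNA was isolated and HSF1 and HSP72 mRNA was measured by RT-PCR. Values were normalized to α-tubulin.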

[5] = target: T1, Heat shock factor protein 1 (Homo sapiens) (UniProt Q00613); experiment: Inhibition of NVP-AUY922-induced HSF-1 phosphorylation in human INA-6 cells at 10 uM preincubated for 4 hrs followed by NVP-AUY922 addition measured after 4 hrs by Western blot method; format: cell-based; method in brief: as §1
T1 sequence (whole entry): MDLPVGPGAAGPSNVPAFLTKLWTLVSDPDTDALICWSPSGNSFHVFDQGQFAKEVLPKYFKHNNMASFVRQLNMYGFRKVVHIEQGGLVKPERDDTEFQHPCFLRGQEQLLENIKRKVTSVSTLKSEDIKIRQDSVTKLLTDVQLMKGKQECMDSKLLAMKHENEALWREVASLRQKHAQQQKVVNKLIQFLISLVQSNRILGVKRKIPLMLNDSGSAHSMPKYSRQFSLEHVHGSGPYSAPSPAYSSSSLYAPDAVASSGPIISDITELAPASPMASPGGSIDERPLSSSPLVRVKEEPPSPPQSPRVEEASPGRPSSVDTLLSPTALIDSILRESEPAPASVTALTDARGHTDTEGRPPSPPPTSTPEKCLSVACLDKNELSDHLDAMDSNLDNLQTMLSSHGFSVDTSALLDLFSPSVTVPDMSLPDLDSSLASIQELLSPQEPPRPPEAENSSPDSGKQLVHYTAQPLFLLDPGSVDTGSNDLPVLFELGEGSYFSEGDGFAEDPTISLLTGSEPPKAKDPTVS

O=c1cc(N2CCOCC2)oc2c(-c3cccc4c3sc3ccccc34)cccc12
active: inhibition (INA-6 [1]) | inhibition (INA-6 [2]) | Activity (INA-6 [3]) | Activity (INA-6 [4]) | inhibition [5]
